ChEMBL document CHEMBL1140904, “Synthesis and analysis of novel glycerolipids for the treatment of metabolic syndrome” (J Med Chem, 2009)

Experiments:
Rattus norvegicus [1] = test: Effect on fatty acid composition in Wistar rat assessed as change in liver MUFA level at 85 uM, po after 6 days; assay type: functional
Method in brief: (§1)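 Male Wistar rats were gavaged once daily for 6 days with compound in 0.5% CMC at 85 or 250 µmol TTA-equivalent per animal. Controls received palmitic acid. Liver was homogenized in 0.25 M sucrose/10 mM HEPES pH 7.4/1 mM EDTA at 0-4 °C. Lipids were extracted with chloroform:methanol 2:1 and spiked with 21:0 internal standard. Fatty acids were BF3-methanol transesterified and quantified as wt%. Values are mean ± SD, n=5.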

Rattus norvegicus [2] = test: Effect on fatty acid composition in Wistar rat assessed as change in liver MUFA level at 250 uM, po after 6 days; assay type: functional; method in brief: as §1
Rattus norvegicus [3] = test: Effect on fatty acid composition in Wistar rat assessed as change in plasma 18;2, n-6 level at 85 uM, po after 6 days; assay type: functional
Rattus norvegicus [4] = test: Induction of PPAR-alpha-regulated HMG-CoA synthase activity in po dosed Wistar rat after 6 days; assay type: functional, organism-based
Method in brief: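 Wistar rats were gavaged daily for 6 days at 85 or 250 µmol TTA-equivalent in 0.5% CMC, with palmitic acid controls. HMG-CoA synthase activity was assayed in the liver postnuclear fraction by the Clinkenbeard method. Mean ± SD, 5 rats/group.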

Rattus norvegicus [5] = test: Effect on fatty acid composition in Wistar rat assessed as change in liver PUFA level at 250 uM, po after 6 days; assay type: functional; method in brief: as §1
Rattus norvegicus [6] = test: Plasma concentration in Wistar rat at 250 uM, po after 6 days; assay type: ADME, organism-based; settings: in vivo, 144 h
Rattus norvegicus [7] = test: Effect on fatty acid composition in Wistar rat assessed as change in liver PUFA level at 85 uM, po after 6 days; assay type: functional; method in brief: as §1
Rattus norvegicus [8] = test: Effect on fatty acid composition in Wistar rat assessed as change in plasma LCPUFA, n-6 level at 85 uM, po after 6 days; assay type: functional
Rattus norvegicus [9] = test: Effect on fatty acid composition in Wistar rat assessed as change in plasma PUFA level at 85 uM, po after 6 days; assay type: functional
Rattus norvegicus [10] = test: Effect on fatty acid composition in Wistar rat assessed as change in liver LCPUFA, n-6 level at 250 uM, po after 6 days; assay type: functional; method in brief: as §1
Rattus norvegicus [11] = test: Decrease in plasma triacylglycerol level in po dosed Wistar rat after 6 days; assay type: functional, organism-based
Method in brief: (§2)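 Male Wistar rats (170-210 g), housed in pairs with chow and water, were gavaged once daily for 6 days with test lipid in 0.5% (w/v) carboxymethylcellulose at 85 or 250 µmol TTA-equivalent per animal. Controls received palmitic acid in CMC. Plasma triacylglycerol and cholesterol were measured with an enzymatic kit, and liver levels were also determined. Values are mean ± SD, n=5 rats.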

Rattus norvegicus [12] = test: Induction of PPAR-alpha-regulated fatty acyl-CoA oxidase activity in po dosed Wistar rat after 6 days; assay type: functional, organism-based
Method in brief: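 Rats were dosed by gastric intubation for 6 days at 85 or 250 µmol TTA-equivalent in 0.5% CMC, with palmitic acid controls. Fatty acyl-CoA oxidase was measured in the liver postnuclear fraction by a coupled assay, following H2O2 production as the rise in dichlorofluorescein absorbance with palmitoyl-CoA. Mean ± SD, n=5.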

Rattus norvegicus [13] = test: Plasma concentration in Wistar rat at 85 uM, po after 6 days; assay type: ADME, organism-based; settings: in vivo, 144 h
Rattus norvegicus [14] = test: Effect on fatty acid composition in Wistar rat assessed as change in liver saturated fatty acid level at 85 uM, po after 6 days; assay type: functional; method in brief: as §1
Rattus norvegicus [15] = test: Effect on fatty acid composition in Wistar rat assessed as change in plasma LCn-6/18:2 level at 85 uM, po after 6 days; assay type: functional
Rattus norvegicus [16] = test: Effect on fatty acid composition in Wistar rat assessed as change in liver saturated fatty acid level at 250 uM, po after 6 days; assay type: functional; method in brief: as §1
Rattus norvegicus [17] = test: Induction of PPAR-alpha-regulated CPT2 activity in po dosed Wistar rat after 6 days; assay type: functional, organism-based
Method in brief: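 Wistar rats were dosed orally for 6 days (85 or 250 µmol TTA-equivalent in 0.5% CMC; palmitic acid controls). CPT-II activity was measured in the liver mitochondrial fraction, prepared from sucrose/HEPES pH 7.4/EDTA homogenate at 0-4 °C. Means ± SD from 5 rats per group.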

Liver [18] = test: Drug level in Wistar rat liver at 85 uM, po after 6 days; assay type: ADME, organism-based; settings: in vivo, 144 h; method in brief: as §1
Rattus norvegicus [19] = test: Effect on fatty acid composition in Wistar rat assessed as change in liver LCPUFA, n-6 level at 85 uM, po after 6 days; assay type: functional; method in brief: as §1
Rattus norvegicus [20] = test: Effect on fatty acid composition in Wistar rat assessed as change in liver 18;2, n-6 level at 250 uM, po after 6 days; assay type: functional; method in brief: as §1
Rattus norvegicus [21] = test: Effect on fatty acid composition in Wistar rat assessed as change in liver LCn-6/18:2 level at 250 uM, po after 6 days; assay type: functional; method in brief: as §1
Rattus norvegicus [22] = test: Effect on fatty acid composition in Wistar rat assessed as change in plasma MUFA level at 250 uM, po after 6 days; assay type: functional
Rattus norvegicus [23] = test: Effect on fatty acid composition in Wistar rat assessed as change in plasma MUFA level at 85 uM, po after 6 days; assay type: functional
Rattus norvegicus [24] = test: Effect on fatty acid composition in Wistar rat assessed as change in plasma PUFA level at 250 uM, po after 6 days; assay type: functional
Rattus norvegicus [25] = test: Effect on fatty acid composition in Wistar rat assessed as change in plasma 18;2, n-6 level at 250 uM, po after 6 days; assay type: functional
Liver [26] = test: Drug level in Wistar rat liver at 250 uM, po after 6 days; assay type: ADME, organism-based; settings: in vivo, 144 h; method in brief: as §1
Rattus norvegicus [27] = test: Effect on fatty acid composition in Wistar rat assessed as change in liver 18;2, n-6 level at 85 uM, po after 6 days; assay type: functional; method in brief: as §1
Rattus norvegicus [28] = test: Effect on fatty acid composition in Wistar rat assessed as change in liver LCn-6/18:2 level at 85 uM, po after 6 days; assay type: functional; method in brief: as §1
Rattus norvegicus [29] = test: Increase in [1-14C]palmitoyl-CoA oxidation in po dosed Wistar rat liver homogenate after 6 days; assay type: functional, organism-based
Method in brief: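 Rats were dosed by gastric intubation for 6 days with 85 or 250 µmol TTA-equivalent in 0.5% CMC, with palmitic acid controls. Liver was homogenized in 0.25 M sucrose, 10 mM HEPES pH 7.4, 1 mM EDTA at 0-4 °C. Palmitoyl-CoA oxidation was read as acid-soluble products from [1-14C]-palmitoyl-CoA in the postnuclear fraction. Mean ± SD, n=5.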

Rattus norvegicus [30] = test: Effect on fatty acid composition in Wistar rat assessed as change in plasma LCPUFA, n-6 level at 250 uM, po after 6 days; assay type: functional
Rattus norvegicus [31] = test: Decrease in plasma cholesterol level in po dosed Wistar rat after 6 days; assay type: functional, organism-based; method in brief: as §2
Rattus norvegicus [32] = test: Effect on fatty acid composition in Wistar rat assessed as change in plasma saturated fatty acid level at 250 uM, po after 6 days; assay type: functional
Rattus norvegicus [33] = test: Effect on fatty acid composition in Wistar rat assessed as change in plasma saturated fatty acid level at 85 uM, po after 6 days; assay type: functional
Rattus norvegicus [34] = test: Effect on fatty acid composition in Wistar rat assessed as change in plasma LCn-6/18:2 level at 250 uM, po after 6 days; assay type: functional

## CCCCCCCCCCCCCCSCC(=O)O [TETRADECYLTHIOACETIC ACID]
Rattus norvegicus [1]
  Activity: 17.35%
Rattus norvegicus [2]
  Activity: 16.86%
Rattus norvegicus [3]
  Activity: 18.46%
Rattus norvegicus [4]
  Activity: Dose-dependent effect
Rattus norvegicus [5]
  Activity: 4.94%
Rattus norvegicus [6]
  Drug uptake: 1.6%
Rattus norvegicus [7]
  Activity: 5.44%
Rattus norvegicus [8]
  Activity: 18.75%
Rattus norvegicus [9]
  Activity: 2.47%
Rattus norvegicus [10]
  Activity: 27.66%
Rattus norvegicus [11]
  Activity: Dose-dependent effect
Rattus norvegicus [12]
  Activity: Dose-dependent effect
Rattus norvegicus [13]
  Drug uptake: 0.32%
Rattus norvegicus [14]
  Activity: 39.67%
Rattus norvegicus [15]
  Activity: 1.03%
Rattus norvegicus [16]
  Activity: 38.71%
Rattus norvegicus [17]
  Activity: Dose-dependent effect
Liver [18]
  Drug uptake: 0.36%
Rattus norvegicus [19]
  Activity: 25.7%
Rattus norvegicus [20]
  Activity: 11.02%
Rattus norvegicus [21]
  Activity: 2.56 dimensionless ratio
Rattus norvegicus [22]
  Activity: 21.32%
Rattus norvegicus [23]
  Activity: 23.49%
Rattus norvegicus [24]
  Activity: 2.24%
Rattus norvegicus [25]
  Activity: 19.68%
Liver [26]
  Drug uptake: 2.03%
Rattus norvegicus [27]
  Activity: 11.15%
Rattus norvegicus [28]
  Activity: 2.34%
Rattus norvegicus [29]
  Activity: Dose-dependent effect
Rattus norvegicus [30]
  Activity: 20.82%
Rattus norvegicus [31]
  Activity: Dose-dependent effect
Rattus norvegicus [32]
  Activity: 35%
Rattus norvegicus [33]
  Activity: 36.02%
Rattus norvegicus [34]
  Activity: 1.06%
